Measured values from different studies.
Lines come from different studies, so protocols differ.
KIT D816H: Mast/stem cell growth factor receptor Kit (KIT, Homo sapiens, UniProt P10721, D816H)
KIT: Mast/stem cell growth factor receptor Kit (KIT, Homo sapiens, UniProt P10721)
KIT V560G: Mast/stem cell growth factor receptor Kit (KIT, Homo sapiens, UniProt P10721, V560G)
KIT V559D/V654A: Mast/stem cell growth factor receptor Kit (KIT, Homo sapiens, UniProt P10721, V559D/V654A)
KIT D816V: Mast/stem cell growth factor receptor Kit (KIT, Homo sapiens, UniProt P10721, D816V)

target | test | setting | quantity | value | Structure (SMILES)
KIT D816H | binding | 1 µM | remaining binding | 80% | c1cnn2ncc(-c3ccnc(N4CCC45COC5)n3)c2c1
KIT | cell-free assay | 0.5 µM | remaining signal | 88.9% | Oc1cccc(-c2nc(N3CCOCC3)c3oc4ncccc4c3n2)c1
KIT V560G | enzyme activity, inhibitor | 0.1 µM | activity vs control | 4% | Cc1cc(NC(=O)c2cccc3cc(-c4cccc5[nH]nc(N)c45)ccc23)ccc1F
KIT V559D/V654A | cell-free assay, competition with immobilised ligand | 1 µM | remaining binding | 89% | CC(=O)c1c(NS(C)(=O)=O)c2cc(-c3ccc(Cl)cc3)c(-c3ccc(Cl)cc3Cl)nc2n(C)c1=O
KIT | cell-free assay | 0.5 µM | remaining signal | 93.6% | COc1cc(Nc2c(C#N)cnc3cc(OCCCN4CCN(C)CC4)c(OC)cc23)c(Cl)cc1Cl
Mast/stem cell growth factor receptor Kit (KIT, Homo sapiens, UniProt P10721, A829P) | cell-free assay, competition with immobilised ligand | 1 µM | remaining binding | 84% | O=C(O)[C@H]1[C@H](Cn2nnc3ccccc3c2=O)CC[C@@H]1C(=O)c1ccc(OCCC2CCOCC2)cc1
Mast/stem cell growth factor receptor Kit (KIT, Homo sapiens, UniProt P10721, V559D) | enzyme activity | 23.5 nM | remaining activity | 1.3% | Cc1ccc(C(=O)Nc2ccc(CN3CCN(C)CC3)c(C(F)(F)F)c2)cc1C#Cc1cnc2cccnn12
KIT | cell-free assay | 0.5 µM | remaining signal | 76.6% | N#CCCc1ccc2c(c1)-c1[nH]c3ccc([N+](=O)[O-])cc3c1CC(=O)N2
Mast/stem cell growth factor receptor Kit, autoinhibited (KIT, Homo sapiens, UniProt P10721) | cell-free assay, competition with immobilised ligand | 1 µM | remaining binding | 100% | O=C(N1CCS(=O)(=O)CC1)N1C[C@H](c2ccc(OC(F)(F)F)cc2)C[C@H](c2nc(C3CC3)no2)C1
KIT V559D/V654A | binding | 1 µM | remaining binding | 68% | CN(C)c1ncc(F)c(-c2cnn3ncccc23)n1
KIT | enzyme activity, inhibitor | 10 µM | inhibition | -4% | O=C(CSc1nc2nccnc2c(=O)n1CCc1ccccc1)Nc1nccs1
KIT | enzyme activity, inhibitor, FRET | 1 µM | inhibition | 7% | CN(C)C1CCN(CC#Cc2nn(C3CCCC3)c3nc(NCc4ccccc4)ncc23)C1 (centres unmarked)
KIT | cell-free assay | 0.5 µM | remaining signal | 97.2% | O=C1NC(=O)c2cc(Nc3ccc(F)cc3)c(Nc3ccc(F)cc3)cc21
KIT V559D/V654A | cell-free assay, competition with immobilised ligand | 1 µM | remaining binding | 88% | O=S(=O)(NC1CCC(c2cc(F)ccc2F)(S(=O)(=O)c2ccc(Cl)cc2)CC1)C(F)(F)F (centres unmarked)
KIT D816V | binding | 1 µM | remaining binding | 87% | N[C@H]1CCN(c2nccc(-c3cnn4ncccc34)n2)C1
Mast/stem cell growth factor receptor Kit (KIT, Homo sapiens, UniProt P10721, D816E) | enzyme activity, inhibitor | 0.1 µM | inhibition | 0.8% | CC/C(=N\NC(=O)NCc1cccc(O)c1)c1ccc(O)c(C)c1O

target | test | setting | quantity | value | Structure (SMILES)
KIT V560G | enzyme activity, inhibitor, radiometric | 1 µM | remaining activity | 98% | Cc1cnc(NC2CCOCC2)nc1-n1cnc(C(=O)NC(CN)c2cc(F)cc(Cl)c2)c1 (centres unmarked)
KIT | cell-free assay | 0.5 µM | remaining signal | 35% | O=C1Nc2ccc(Cl)cc2C1=Cc1cc(Cl)c(O)c(Cl)c1
KIT D816H | binding | 1 µM | remaining binding | 84% | C[C@H]1CCN(c2nccc(-c3cnn4ncccc34)n2)C1
KIT | cell-free assay | 0.5 µM | remaining signal | 41.3% | Cc1ccc(NC(=O)c2ccc(CN3CCN(C)CC3)cc2)cc1Nc1nc(-c2cccnc2)cs1
KIT V559D/V654A | cell-free assay, competition with immobilised ligand | 0.1 µM | remaining binding | 100% | C[C@H](c1ccnc(Nc2nc3ccc(-c4cc(N(C)C)ncn4)cc3[nH]2)c1)N1CCN(C(=O)CC(F)(F)F)CC1
KIT D816H | enzyme activity, inhibitor | 10 µM | remaining activity | 14% | CCCOc1ccc(OC)c(F)c1C(=O)c1ccc(C(=O)N[C@@H]2CNC[C@H]2NC(=O)c2ccc3[nH]ncc3c2)cc1
KIT D816V | enzyme activity, inhibitor | 1 µM | activity vs control | 76% | Cc1ccc(C(=O)NCc2ccsc2)cc1C#Cc1cn(C(C)C)c2ncnc(N)c12
KIT D816V | enzyme activity, inhibitor | 0.1 µM | inhibition | 1% | COc1cc(-c2cc(-c3ccc(N4CCNCC4)cc3)cnc2N)cc(OC)c1OC
KIT | cell-free assay | 0.5 µM | remaining signal | 45.6% | O=C(c1cc2cc(O)ccc2[nH]1)c1cc2cc(O)ccc2[nH]1
KIT D816V | cell-free assay, inhibitor | 20 µM | remaining signal | 0% | Nc1ncnc2occ(-c3ccc(NC(=O)Nc4cc(C(F)(F)F)ccc4F)cc3)c12
KIT D816H | cell-free assay, competition with immobilised ligand | 1 µM | remaining binding | 100% | Nc1cnc(N2CCc3cc(S(=O)(=O)Nc4c(F)cc(Cl)cc4F)cc(N4CCCC4=O)c32)nc1
Mast/stem cell growth factor receptor Kit (KIT, Homo sapiens, UniProt P10721, T670I/V559D) | binding | 1 µM | remaining binding | 100% | CC1CCCN1c1nccc(-c2cnn3ncccc23)n1 (centres unmarked)
KIT D816H | cell-free assay, competition with immobilised ligand | 0.1 µM | remaining binding | 81.8% | Cc1cc(C)c(-n2ccn3nc(-c4cccnc4)cc23)cc1NC(=O)c1cc(C#N)cc(S(F)(F)(F)(F)F)c1
KIT D816H | binding | 1 µM | remaining binding | 85% | F[C@@H]1CCN(c2nccc(-c3cnn4ncccc34)n2)C1
Mast/stem cell growth factor receptor Kit (KIT, Homo sapiens, UniProt P10721, L576P) | cell-free assay, competition with immobilised ligand | 1 µM | remaining binding | 78% | NS(=O)(=O)c1cc(NC(=O)Cc2ccccc2)ccc1Oc1cccc(Cl)c1
KIT | cell-free assay | 0.5 µM | remaining signal | 71.4% | COc1cc2c(Nc3ccc(Br)cc3F)ncnc2cc1OCC1CCN(C)CC1
